These results are taken from ChEMBL document CHEMBL1153766, “Regioselective reaction: synthesis and pharmacological study of Mannich bases containing ibuprofen moiety” (2009).

For assay [1], the system named is Rattus norvegicus. The experiment in a line: Antiinflammatory activity against Wistar albino rat assessed as inhibition of carrageenan-induced paw edema at 20 mg/kg, po administered 30 mins prior to carrageenan challenge measured after 2.5 hrs. It is filed as functional. The procedure, abridged:
(§1)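 Carrageenan paw oedema in Wistar albino rats (Winter method). Compounds given orally at 20 mg/kg as a suspension in 1% carboxymethyl cellulose, 30 min before 0.1 mL of 1% w/v carrageenan injected into the plantar region of the paw. Paw volume measured by plethysmography at 30, 60, 90, 120, 150 and 180 min. Inhibition calculated relative to vehicle controls. Mean ± SEM.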
On the technique in general: In the carrageenan paw model, swelling and tenderness develop within hours.

Assay [2] relates to Rattus norvegicus. The assay can be described thus: Antiinflammatory activity against Wistar albino rat assessed as inhibition of carrageenan-induced paw edema at 20 mg/kg, po administered 30 mins prior to carrageenan challenge measured after 2 hrs. It is filed as functional. Summed up:
as §1

Assay [3] has as its system Rattus norvegicus. The experiment in a line: Antiinflammatory activity against Wistar albino rat assessed as inhibition of carrageenan-induced paw edema at 20 mg/kg, po administered 30 mins prior to carrageenan challenge measured after 1.5 hrs. It is filed as functional. The procedure, abridged: as §1
A further assay concerns Mus musculus. The experiment in a line: Analgesic activity against Swiss albino mouse assessed as increase in paw licking or jump response at 10 mg/kg, po after 1.5 hrs by hot plate method. It is filed as functional. The procedure, abridged: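 Hot-plate test in Swiss albino mice, 6 per group. Compounds given orally by gavage as a suspension in 1% carboxymethyl cellulose, 10 mg/kg. Animals placed on a plate held at 55 ± 1 °C, with paw licking or jumping as the end point. Reaction time recorded at 30, 60 and 90 min after dosing. Percentage increase in reaction time calculated using the maximum tolerated reaction time. Mean ± SEM.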
A general note: Hot-plate and tail-flick tests time the reaction to a heat stimulus.

In assay [4] the test system is Rattus norvegicus. The experiment in a line: Antiinflammatory activity against Wistar albino rat assessed as inhibition of carrageenan-induced paw edema at 20 mg/kg, po administered 30 mins prior to carrageenan challenge measured after 0.5 hrs. It is filed as functional. The procedure, abridged: as §1
The test system of assay [5] is Rattus norvegicus. The experiment in a line: Antiinflammatory activity against Wistar albino rat assessed as inhibition of carrageenan-induced paw edema at 20 mg/kg, po administered 30 mins prior to carrageenan challenge measured after 3 hrs. It is filed as functional. The procedure, abridged:
as §1

The subject of assay [6] is Rattus norvegicus. The experiment in a line: Antiinflammatory activity against Wistar albino rat assessed as inhibition of carrageenan-induced paw edema at 20 mg/kg, po administered 30 mins prior to carrageenan challenge measured after 1 hrs. It is filed as functional. Summed up:
as §1

A further assay concerns Aspergillus. The assay can be described thus: Antimicrobial activity against Aspergillus at 1000 ug after 24 to 48 hrs by well diffusion method. It is filed as functional, organism-based. The procedure, abridged:
(§2)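 Agar well diffusion against Staphylococcus aureus, Escherichia coli and Aspergillus. Compounds dissolved in DMF (10 mg in 10 mL), and the solution placed into wells cut with a borer. Plates incubated at 37 °C for 24–48 h, then inspected.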
In general terms: In agar diffusion tests the substance spreads into inoculated agar from a disc or well.

The subject of the next assay is Escherichia coli. The assay can be described thus: Antimicrobial activity against Escherichia coli at 1000 ug after 24 to 48 hrs by well diffusion method. It is filed as functional, organism-based. Summed up:
as §2

The test system of the next assay is Staphylococcus aureus. The assay can be described thus: Antimicrobial activity against Staphylococcus aureus at 1000 ug after 24 to 48 hrs by well diffusion method. It is filed as functional, organism-based. The procedure, abridged:
as §2

Structures are written as SMILES. Active and inactive are the calls of the source. The calls are words filed in the database; no cut-off is given here.

In the case of `O=C(O)Cc1ccccc1Nc1c(Cl)cccc1Cl` [DICLOFENAC], the inhibition in vivo at 20 mg/kg is 69% in the assay on Rattus norvegicus [1]; 87% in the assay with Rattus norvegicus [2]; 70% in the assay with Rattus norvegicus [3]; 83% in the assay with Rattus norvegicus [4]; 65% with Rattus norvegicus [5]; 59% with Rattus norvegicus [6]. In addition, the Activity in the assay with Mus musculus came to 79.24%.
For the compound `Cc1ccc(/C=N/n2c(C(C)c3ccc(CC(C)C)cc3)nn(CN3CCOCC3)c2=S)cc1` (centres undefined), the inhibition in vivo at 20 mg/kg in the assay on Rattus norvegicus [1] turned out to be 67%; with Rattus norvegicus [2], 60%; in the assay on Rattus norvegicus [3], 64%; with Rattus norvegicus [4], 0%; with Rattus norvegicus [5] it was 68%; in the assay on Rattus norvegicus [6] it was 23%. Besides, the result in the assay on Aspergillus, in the assay on Escherichia coli and with Staphylococcus aureus was inactive. Further, the Activity in the assay with Mus musculus is listed as 64.32%.
For `CC(C)Cc1ccc(C(C)c2nn(CN3CCN(C)CC3)c(=S)n2/N=C/c2ccc([N+](=O)[O-])cc2)cc1` (centres undefined), the inhibition in vivo at 20 mg/kg with Rattus norvegicus [1] amounted to 75%; in the assay with Rattus norvegicus [2], 68%; with Rattus norvegicus [3], 82%; with Rattus norvegicus [4], 38%; in the assay on Rattus norvegicus [5] it was 74%; in the assay with Rattus norvegicus [6], 70%. The result with Aspergillus, with Escherichia coli and in the assay on Staphylococcus aureus was inactive. The Activity in the assay with Mus musculus is 70.75%.
Take `CC(C)Cc1ccc(C(C)c2nnc(S)n2/N=C/c2ccc(Br)cc2)cc1` (centres undefined): the inhibition in vivo at 20 mg/kg with Rattus norvegicus [1] was 70%; with Rattus norvegicus [2] it was 60%; with Rattus norvegicus [3] it was 65%; in the assay with Rattus norvegicus [4], 0%; with Rattus norvegicus [5], 72%; in the assay on Rattus norvegicus [6] it was 16%. The outcome in the assay with Aspergillus, with Escherichia coli and with Staphylococcus aureus was inactive.
On to `CC(C)Cc1ccc(C(C)C(=O)O)cc1` (centres undefined) [IBUPROFEN], for which the inhibition in vivo at 20 mg/kg turned out to be 39% with Rattus norvegicus [1]; 36% with Rattus norvegicus [2]; 25% in the assay with Rattus norvegicus [3]; 20% with Rattus norvegicus [4]; 42% in the assay on Rattus norvegicus [5]; 18% with Rattus norvegicus [6].
Turning to `CC(C)Cc1ccc(C(C)c2nnc(S)n2/N=C/c2ccc(Cl)cc2)cc1` (centres undefined), the inhibition in vivo at 20 mg/kg with Rattus norvegicus [1] is 62%; with Rattus norvegicus [2] it was 57%; in the assay on Rattus norvegicus [3], 52%; in the assay on Rattus norvegicus [4] it was 62%; in the assay with Rattus norvegicus [5], 64%; in the assay on Rattus norvegicus [6], 49%. Also, the outcome with Aspergillus, in the assay on Escherichia coli and in the assay with Staphylococcus aureus was inactive.
With `CC(C)Cc1ccc(C(C)c2nn(CN(c3ccccc3)c3ccccc3)c(=S)n2/N=C/c2ccc(Br)cc2)cc1` (centres undefined), the inhibition in vivo at 20 mg/kg with Rattus norvegicus [1] is 57%; with Rattus norvegicus [2], 38%; in the assay on Rattus norvegicus [3], 38%; in the assay with Rattus norvegicus [4], 9%; with Rattus norvegicus [5], 57%; in the assay with Rattus norvegicus [6] it was 10%. Further, the outcome in the assay with Aspergillus, in the assay on Escherichia coli and in the assay with Staphylococcus aureus was inactive.
With `CC(C)Cc1ccc(C(C)c2nnc(S)n2N)cc1` (centres undefined), the inhibition in vivo at 20 mg/kg in the assay on Rattus norvegicus [1] turned out to be 50%; in the assay with Rattus norvegicus [2], 45%; in the assay with Rattus norvegicus [3], 46%; in the assay with Rattus norvegicus [4], 30%; with Rattus norvegicus [5] it was 56%; in the assay with Rattus norvegicus [6], 32%. Further, the outcome in the assay on Aspergillus, in the assay with Escherichia coli and in the assay on Staphylococcus aureus was inactive.
As to `CC(C)Cc1ccc(C(C)c2nn(CN3CCOCC3)c(=S)n2/N=C/c2ccc([N+](=O)[O-])cc2)cc1` (centres undefined), the inhibition in vivo at 20 mg/kg in the assay with Rattus norvegicus [1] stood at 71%; with Rattus norvegicus [2], 54%; in the assay on Rattus norvegicus [3], 65%; with Rattus norvegicus [4] it was 12%; with Rattus norvegicus [5], 73%; in the assay on Rattus norvegicus [6], 52%. The result in the assay with Aspergillus, in the assay with Escherichia coli and with Staphylococcus aureus was inactive. Also, the Activity in the assay on Mus musculus is 79.6%.
As for `CC(C)Cc1ccc(C(C)c2nn(CN3CCOCC3)c(=S)n2/N=C/c2ccc(Cl)cc2)cc1` (centres undefined), the inhibition in vivo at 20 mg/kg came out at 73% in the assay on Rattus norvegicus [1]; 61% in the assay on Rattus norvegicus [2]; 61% in the assay with Rattus norvegicus [3]; 90% in the assay with Rattus norvegicus [4]; 74% in the assay with Rattus norvegicus [5]; 42% with Rattus norvegicus [6]. For the same compound, the outcome with Aspergillus, in the assay with Escherichia coli and with Staphylococcus aureus was inactive. In the assay on Mus musculus, the Activity was 76.49%.

The inhibition in vivo is the share of the control response that was lost under treatment.
